Laboratory results as given in ChEMBL document CHEMBL1130151, “Curcumin analogs with altered potencies against HIV-1 integrase as probes for biochemical mechanisms of drug action” (J Med Chem, 1997).

Experiments:
[1] = molecular target: T1, Human immunodeficiency virus type 1 integrase (Human immunodeficiency virus 1, UniProt Q7ZJM1); assay: Inhibition of 3'- processing activity of HIV-1 integrase
How it was run: (§1)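 Recombinant HIV-1 integrase (200 nM final) preincubated with inhibitor 30 min at 30 °C in buffer (pH 7.2 MOPS, 7.5 mM MnCl2, 10% DMSO, 50 mM NaCl, BSA, reducing agents, glycerol). Then 20 nM 5′-32P-labeled linear oligonucleotide substrate added, reaction run 1 h more. Products resolved on denaturing 20% polyacrylamide/urea gel. IC50 read from plot of concentration versus percent inhibition.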

[2] = molecular target: T1, Human immunodeficiency virus type 1 integrase; assay: Inhibition of strand transfer activity of HIV-1 integrase; how it was run: as §1

T1 sequence (Q7ZJM1 whole entry): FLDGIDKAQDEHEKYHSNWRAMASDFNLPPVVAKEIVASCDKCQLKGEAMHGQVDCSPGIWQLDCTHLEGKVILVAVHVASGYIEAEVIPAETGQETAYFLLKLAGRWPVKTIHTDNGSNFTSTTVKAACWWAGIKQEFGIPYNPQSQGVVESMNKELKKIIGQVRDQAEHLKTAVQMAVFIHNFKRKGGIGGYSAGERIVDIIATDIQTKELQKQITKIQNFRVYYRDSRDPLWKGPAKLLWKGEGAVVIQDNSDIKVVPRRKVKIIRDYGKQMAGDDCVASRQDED

SMILES | IC50 [1] [µM] | IC50 [2] [µM]
O=C(/C=C/c1ccccc1)CC(=O)/C=C/c1ccccc1 | > 300 | > 300
COc1ccc(/C=C/C(=O)CC(=O)/C=C/c2ccc(OC)cc2)cc1 | > 300 | > 300
COc1cc(/C=C/C(=O)CC(=O)/C=C/c2ccc(O)c(O)c2)ccc1O | 18 | 9
O=C(/C=C/c1ccc(O)c(O)c1)CC(=O)/C=C/c1ccc(O)c(O)c1 | 6 | 3.1
O=C(/C=C/c1ccc(O)cc1)CC(=O)/C=C/c1ccc(O)cc1 [BISDEMETHOXYCURCUMIN] | 120 | 80
COc1cc(/C=C/C(=O)CC(=O)/C=C/c2ccc(O)c(OC)c2)ccc1O [CURCUMIN] | 150 | 140
COc1cc(/C=C/C(O)=C/C(=O)/C=C/c2ccc(O)cc2)ccc1O [DEMETHOXYCURCUMIN] | 140 | 120
O=C(/C=C/c1ccc(O)c(O)c1)O[C@H](Cc1ccc(O)c(O)c1)C(=O)O [ROSMARINIC ACID] | 9 | 4
COc1cc(CCC(=O)CC(=O)CCc2ccc(O)c(OC)c2)ccc1O [TETRAHYDROCURCUMIN] | > 300 | > 300
